Measurements taken from ChEMBL document CHEMBL5303300, “EUbOPEN Chemogenomics Library - Multiplex” (2023).
Values joined by “and” are separate entries in the source; they are usually repeats but may differ in a detail not shown here. Equal values may be shown once.

What was measured:
Format in all cases: toxicity, cell-based
Fibroblast = assay: Multiplex assay against human fibroblast; conditions: number of replicates 2
Procedure, shortened: (§1)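 Per cents of healthy-nucleus cells form the tubulin, mitochondrial-mass and membrane-permeability phenotype values. Live cells were stained at seeding with Hoechst33342, BioTracker Green Microtubule Cytoskeleton Dye, MitoTracker Red and Annexin V Alexa Fluor 680. After compound addition they were imaged on a CQ1 microscope at 37°C and 5% CO2, and CellPathfinder machine-learning gating split them into Hoechst high-intensity objects or normal cells, normal cells into healthy, pyknosed or fragmented nuclei, and pyknosed cells into mitotic or apoptotic.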

HEK-293T = assay: Multiplex assay against HEK293T; conditions: human, number of replicates 2; procedure, shortened: as §1
U2OS = assay: Multiplex assay against U2OS; conditions: human, number of replicates 2; procedure, shortened: as §1
[1] = 12 h, 1 µM, compound concentration 1 uM
[2] = 12 h, 10 µM, compound concentration 10 uM
[3] = 24 h, 1 µM, compound concentration 1 uM
[4] = 24 h, 10 µM, compound concentration 10 uM
[5] = 48 h, 1 µM, compound concentration 1 uM
[6] = 48 h, 10 µM, compound concentration 10 uM

## CC(C)(C)c1cnc(CSc2cnc(NC(=O)C3CCNCC3)s2)o1 [BMS-387032]
Fibroblast; [1]
  Population Apoptotic (%): 56% and 46%
  Population Fragmented Nuclei (%): 8% and 6%
  Population Healthy Nuclei (%): 60% and 72%
  Population Hoechst High Intensity Objects (%): 0%
  Population Membrane Permeable-Phenotype (%): 6% and 7%
  Population Mitochondria Different-Phenotype (%): 0% and 2%
  Population Mitotic Cells (%): 43% and 53%
  Population Normal (%): 100%
  Population Pyknosed Nuclei (%): 31% and 21%
  Population Tubulin-Different-Phenotype (%): 15% and 16%
  Total Cell Count: 96 and 204
Fibroblast; [2]
  Population Apoptotic (%): 46% and 38%
  Population Fragmented Nuclei (%): 7% and 9%
  Population Healthy Nuclei (%): 58% and 67%
  Population Hoechst High Intensity Objects (%): 0%
  Population Membrane Permeable-Phenotype (%): 3% and 6%
  Population Mitochondria Different-Phenotype (%): 4% and 8%
  Population Mitotic Cells (%): 53% and 61%
  Population Normal (%): 100%
  Population Pyknosed Nuclei (%): 33% and 23%
  Population Tubulin-Different-Phenotype (%): 37% and 43%
  Total Cell Count: 141 and 213
Fibroblast; [3]
  Population Apoptotic (%): 64% and 54%
  Population Fragmented Nuclei (%): 12% and 10%
  Population Healthy Nuclei (%): 61% and 63%
  Population Hoechst High Intensity Objects (%): 0%
  Population Membrane Permeable-Phenotype (%): 7% and 9%
  Population Mitochondria Different-Phenotype (%): 0% and 1%
  Population Mitotic Cells (%): 35% and 45%
  Population Normal (%): 100%
  Population Pyknosed Nuclei (%): 26%
  Population Tubulin-Different-Phenotype (%): 21% and 18%
  Total Cell Count: 106 and 208
Fibroblast; [4]
  Population Apoptotic (%): 52% and 71%
  Population Fragmented Nuclei (%): 12% and 11%
  Population Healthy Nuclei (%): 49% and 62%
  Population Hoechst High Intensity Objects (%): 0%
  Population Membrane Permeable-Phenotype (%): 6% and 7%
  Population Mitochondria Different-Phenotype (%): 10% and 12%
  Population Mitotic Cells (%): 47% and 28%
  Population Normal (%): 100%
  Population Pyknosed Nuclei (%): 37% and 26%
  Population Tubulin-Different-Phenotype (%): 41% and 40%
  Total Cell Count: 147 and 198
Fibroblast; [5]
  Population Apoptotic (%): 74% and 73%
  Population Fragmented Nuclei (%): 12% and 14%
  Population Healthy Nuclei (%): 49% and 52%
  Population Hoechst High Intensity Objects (%): 0%
  Population Membrane Permeable-Phenotype (%): 23% and 15%
  Population Mitochondria Different-Phenotype (%): 2% and 0%
  Population Mitotic Cells (%): 25% and 26%
  Population Normal (%): 100%
  Population Pyknosed Nuclei (%): 38% and 33%
  Population Tubulin-Different-Phenotype (%): 33% and 30%
  Total Cell Count: 183 and 115
Fibroblast; [6]
  Population Apoptotic (%): 64% and 73%
  Population Fragmented Nuclei (%): 14% and 11%
  Population Healthy Nuclei (%): 43% and 38%
  Population Hoechst High Intensity Objects (%): 0%
  Population Membrane Permeable-Phenotype (%): 10% and 22%
  Population Mitochondria Different-Phenotype (%): 8% and 16%
  Population Mitotic Cells (%): 35% and 26%
  Population Normal (%): 100%
  Population Pyknosed Nuclei (%): 41% and 49%
  Population Tubulin-Different-Phenotype (%): 44% and 58%
  Total Cell Count: 194 and 137
HEK-293T; [1]
  Population Apoptotic (%): 64% and 60%
  Population Fragmented Nuclei (%): 3%
  Population Healthy Nuclei (%): 69% and 77%
  Population Hoechst High Intensity Objects (%): 17% and 10%
  Population Membrane Permeable-Phenotype (%): 6% and 0%
  Population Mitochondria Different-Phenotype (%): 54%
  Population Mitotic Cells (%): 35% and 40%
  Population Normal (%): 82% and 89%
  Population Pyknosed Nuclei (%): 26% and 18%
  Population Tubulin-Different-Phenotype (%): 75% and 77%
HEK-293T; [2]
  Population Apoptotic (%): 87% and 73%
  Population Fragmented Nuclei (%): 6% and 3%
  Population Healthy Nuclei (%): 77% and 90%
  Population Hoechst High Intensity Objects (%): 18% and 15%
  Population Membrane Permeable-Phenotype (%): 3% and 1%
  Population Mitochondria Different-Phenotype (%): 66% and 67%
  Population Mitotic Cells (%): 12% and 26%
  Population Normal (%): 81% and 84%
  Population Tubulin-Different-Phenotype (%): 84% and 85%
HEK-293T; [3]
  Population Apoptotic (%): 73% and 69%
  Population Fragmented Nuclei (%): 6% and 5%
  Population Healthy Nuclei (%): 70% and 72%
  Population Hoechst High Intensity Objects (%): 22% and 14%
  Population Membrane Permeable-Phenotype (%): 3% and 0%
  Population Mitochondria Different-Phenotype (%): 58% and 61%
  Population Mitotic Cells (%): 26% and 30%
  Population Normal (%): 77% and 85%
  Population Pyknosed Nuclei (%): 23% and 21%
  Population Tubulin-Different-Phenotype (%): 69% and 71%
HEK-293T; [4]
  Population Apoptotic (%): 87% and 75%
  Population Fragmented Nuclei (%): 9% and 5%
  Population Healthy Nuclei (%): 73% and 85%
  Population Hoechst High Intensity Objects (%): 19% and 17%
  Population Membrane Permeable-Phenotype (%): 0%
  Population Mitochondria Different-Phenotype (%): 80% and 78%
  Population Mitotic Cells (%): 12% and 25%
  Population Normal (%): 80% and 82%
  Population Pyknosed Nuclei (%): 16% and 9%
  Population Tubulin-Different-Phenotype (%): 84% and 89%
HEK-293T; [5]
  Population Apoptotic (%): 77% and 81%
  Population Fragmented Nuclei (%): 7% and 4%
  Population Healthy Nuclei (%): 71% and 77%
  Population Hoechst High Intensity Objects (%): 21% and 16%
  Population Membrane Permeable-Phenotype (%): 1% and 0%
  Population Mitochondria Different-Phenotype (%): 62% and 68%
  Population Mitotic Cells (%): 22% and 18%
  Population Normal (%): 78% and 83%
  Population Pyknosed Nuclei (%): 21% and 18%
  Population Tubulin-Different-Phenotype (%): 64% and 65%
HEK-293T; [6]
  Population Apoptotic (%): 92% and 93%
  Population Fragmented Nuclei (%): 9% and 5%
  Population Healthy Nuclei (%): 71% and 86%
  Population Hoechst High Intensity Objects (%): 23% and 19%
  Population Membrane Permeable-Phenotype (%): 2%
  Population Mitochondria Different-Phenotype (%): 83% and 86%
  Population Mitotic Cells (%): 7% and 6%
  Population Normal (%): 76% and 80%
  Population Pyknosed Nuclei (%): 18% and 8%
  Population Tubulin-Different-Phenotype (%): 85% and 89%
U2OS; [1]
  Population Apoptotic (%): 83% and 88%
  Population Healthy Nuclei (%): 60% and 73%
  Population Hoechst High Intensity Objects (%): 1% and 0%
  Population Membrane Permeable-Phenotype (%): 8% and 3%
  Population Mitochondria Different-Phenotype (%): 2% and 4%
  Population Mitotic Cells (%): 16% and 12%
  Population Normal (%): 98% and 100%
  Population Pyknosed Nuclei (%): 10% and 19%
  Population Tubulin-Different-Phenotype (%): 80% and 82%
  Total Cell Count: 61 and 128
U2OS; [2]
  Population Apoptotic (%): 85% and 65%
  Population Healthy Nuclei (%): 32% and 71%
  Population Hoechst High Intensity Objects (%): 0% and 1%
  Population Mitochondria Different-Phenotype (%): 7% and 11%
  Population Mitotic Cells (%): 14% and 35%
  Population Normal (%): 100% and 98%
  Population Pyknosed Nuclei (%): 17% and 22%
U2OS; [3]
  Population Apoptotic (%): 66% and 94%
  Population Fragmented Nuclei (%): 22% and 9%
  Population Healthy Nuclei (%): 62% and 69%
  Population Hoechst High Intensity Objects (%): 1% and 0%
  Population Membrane Permeable-Phenotype (%): 8% and 1%
  Population Mitochondria Different-Phenotype (%): 5%
  Population Normal (%): 98% and 100%
  Population Pyknosed Nuclei (%): 15% and 21%
  Population Tubulin-Different-Phenotype (%): 75% and 77%
  Total Cell Count: 60 and 163
U2OS; [4]
  Population Apoptotic (%): 87% and 78%
  Population Healthy Nuclei (%): 32% and 41%
  Population Hoechst High Intensity Objects (%): 0%
  Population Mitochondria Different-Phenotype (%): 21% and 25%
  Population Mitotic Cells (%): 12% and 21%
  Population Normal (%): 100% and 99%
  Population Pyknosed Nuclei (%): 18% and 46%
  Population Tubulin-Different-Phenotype (%): 57% and 52%
U2OS; [5]
  Population Apoptotic (%): 68% and 93%
  Population Fragmented Nuclei (%): 23% and 8%
  Population Healthy Nuclei (%): 55% and 66%
  Population Hoechst High Intensity Objects (%): 0%
  Population Mitochondria Different-Phenotype (%): 6% and 5%
  Population Normal (%): 100%
  Population Pyknosed Nuclei (%): 21% and 25%
  Population Tubulin-Different-Phenotype (%): 89% and 80%
  Total Cell Count: 89 and 235
U2OS; [6]
  Population Apoptotic (%): 84% and 94%
  Population Healthy Nuclei (%): 21% and 9%
  Population Hoechst High Intensity Objects (%): 0% and 4%
  Population Membrane Permeable-Phenotype (%): 80% and 41%
  Population Mitochondria Different-Phenotype (%): 40% and 52%
  Population Mitotic Cells (%): 15% and 5%
  Population Normal (%): 100% and 95%
  Population Pyknosed Nuclei (%): 27% and 75%
  Population Tubulin-Different-Phenotype (%): 50% and 76%
